Assay [1] deals with CAL-27. Nature of the assay: Potentiation of cisplatin-induced apoptosis in human CAL27 cells at 0.5 uM preincubated for 48 hrs followed by cisplatin treatment for 6 hrs measured after 24 hrs by propidium iodide dye-based flow cytometry (reference value: 21.8%). In kind it is functional. On the technique in general: A flow cytometer gives signals particle by particle.
The subject of assay [2] is CAL-27. Nature of the assay: Potentiation of cisplatin-induced apoptosis in human CAL27 cells at 0.5 uM preincubated for 48 hrs followed by cisplatin treatment for 6 hrs measured after 24 hrs by propidium iodide dye-based flow cytometry. The class given is functional, cell-based.
In assay [3] the test system is CAL-27. The experiment in a line: Potentiation of 0.316 uM cisplatin-induced cytotoxicity against human CAL27 cells assessed as decrease in cell viability by measuring combination index at 500 nM preincubated for 48 hrs followed by cisplatin treatment measured after 72 hrs by MTT assay. Background: Tetrazolium assays rely on reduction of a dye to a coloured formazan, in cell work by metabolically active cells.

The subject of assay [4] is CAL-27. The experiment in a line: Potentiation of cisplatin-induced cytotoxicity against human CAL27 cells assessed as fold reduction in cisplatin IC50 at 1 uM preincubated for 48 hrs followed by cisplatin treatment measured after 72 hrs by MTT assay relative to cisplatin alone. In kind it is functional. The gist of the method: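 Cells were preincubated 48 h with HDAC inhibitor, then cisplatin was added over a concentration range for 72 h, with MTT read-out. Shift factor is cisplatin-alone IC50 divided by combination IC50. Data are mean ± SEM of pooled data from at least three independent experiments, each in triplicate. Significance was by t test (p < 0.05).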

Assay [5] deals with CAL-27. Nature of the assay: Potentiation of 0.316 uM cisplatin-induced cytotoxicity against human CAL27 cells assessed as decrease in cell viability by measuring combination index at 900 uM preincubated for 48 hrs followed by cisplatin treatment measured after 72 hrs by MTT assay. In kind it is functional. The note with it: in the assay text read “at 900 nM” for “at 900 uM”. The procedure, abridged: (§1)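 Cal27 and cisplatin-resistant Cal27CisR cells were preincubated with the HDAC inhibitor for 48 h, then given cisplatin in combination. Viability was read by MTT after 72 h. The combination index was computed by the Chou–Talalay method: CI > 1 is antagonism, CI = 1 is additive, and CI < 0.9 is synergism. Points with fraction affected below 0.20 were flagged.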

Assay [6] concerns CAL-27. The experiment in a line: Potentiation of 0.316 uM cisplatin-induced cytotoxicity against human CAL27 cells assessed as decrease in cell viability by measuring combination index at 1500 uM preincubated for 48 hrs followed by cisplatin treatment measured after 72 hrs by MTT assay. In kind it is functional. The following applies: in the assay text read “at 1500 nM” for “at 1500 uM”. The procedure, abridged:
as §1

Assay [7] relates to CAL-27. Nature of the assay: Potentiation of 1 uM cisplatin-induced cytotoxicity against human CAL27 cells assessed as decrease in cell viability by measuring combination index at 900 uM preincubated for 48 hrs followed by cisplatin treatment measured after 72 hrs by MTT assay. In kind it is functional. The gist of the method: (§2)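 HDAC inhibitor was added 48 h before cisplatin, then cells were exposed to cisplatin for 72 h and viability was read by MTT assay. Combination index was computed by the Chou–Talalay method: CI > 1 is antagonism, CI = 1 additive, CI < 0.9 synergism. Points with fraction affected below 0.20 were flagged.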

The test system of assay [8] is CAL-27. The experiment in a line: Potentiation of 1 uM cisplatin-induced cytotoxicity against human CAL27 cells assessed as decrease in cell viability by measuring combination index at 1000 uM preincubated for 48 hrs followed by cisplatin treatment measured after 72 hrs by MTT assay. The note with it: in the assay text read “at 1000 nM” for “at 1000 uM”. In kind it is functional. The procedure, abridged: as §1

Assay [9] relates to CAL-27. The experiment in a line: Potentiation of 1 uM cisplatin-induced cytotoxicity against human CAL27 cells assessed as decrease in cell viability by measuring combination index at 2000 uM preincubated for 48 hrs followed by cisplatin treatment measured after 72 hrs by MTT assay. The class given is functional. The following applies: in the assay text read “at 2000 nM” for “at 2000 uM”. The gist of the method: as §1

Assay [10] has as its system CAL-27. Nature of the assay: Potentiation of 2 uM cisplatin-induced cytotoxicity against human CAL27 cells assessed as decrease in cell viability by measuring combination index at 1000 uM preincubated for 48 hrs followed by cisplatin treatment measured after 72 hrs by MTT assay. The note with it: in the assay text read “at 1000 nM” for “at 1000 uM”. In kind it is functional. The procedure, abridged:
as §2

Assay [11] concerns CAL-27. The experiment in a line: Potentiation of 2 uM cisplatin-induced cytotoxicity against human CAL27 cells assessed as decrease in cell viability by measuring combination index at 1500 uM preincubated for 48 hrs followed by cisplatin treatment measured after 72 hrs by MTT assay. The class given is functional. The note with it: in the assay text read “at 1500 nM” for “at 1500 uM”. The procedure, abridged: as §2

Assay [12] deals with CAL-27. The experiment in a line: Potentiation of 5 uM cisplatin-induced cytotoxicity against human CAL27 cells assessed as decrease in cell viability by measuring combination index at 900 uM preincubated for 48 hrs followed by cisplatin treatment measured after 72 hrs by MTT assay. The class given is functional. The following applies: in the assay text read “at 900 nM” for “at 900 uM”. The gist of the method: as §2

Assay [13] relates to CAL-27. The experiment in a line: Potentiation of 5 uM cisplatin-induced cytotoxicity against human CAL27 cells assessed as decrease in cell viability by measuring combination index at 1000 uM preincubated for 48 hrs followed by cisplatin treatment measured after 72 hrs by MTT assay. In kind it is functional. The following applies: in the assay text read “at 1000 nM” for “at 1000 uM”. The procedure, abridged: as §2

Assay [14] relates to CAL-27. Nature of the assay: Potentiation of 5 uM cisplatin-induced cytotoxicity against human CAL27 cells assessed as decrease in cell viability by measuring combination index at 1500 uM preincubated for 48 hrs followed by cisplatin treatment measured after 72 hrs by MTT assay. In kind it is functional. The note with it: in the assay text read “at 1500 nM” for “at 1500 uM”. The procedure, abridged: as §2

Assay [15] has as its system CAL-27. Nature of the assay: Induction of apoptosis in human CAL27 cells at 0.5 uM for 48 hrs by propidium iodide dye-based flow cytometry. The class given is functional, cell-based.
Assay [16] deals with T1, Histone deacetylase 1/6 (Homo sapiens) (UniProt Q13547+Q9UBN7). The experiment in a line: Inhibition of HDAC1/HDAC6 in human Cal27CisR cells assessed as potentiation of 10 uM cisplatin-induced cytotoxicity by measuring combination index at 1500 nM preincubated for 48 hrs followed by cisplatin treatment measured after 72 hrs by MTT assay.
The target in assay [17] is T1, Histone deacetylase 1/6 (Homo sapiens). The experiment in a line: Inhibition of HDAC1/HDAC6 in human Cal27CisR cells assessed as potentiation of 20 uM cisplatin-induced cytotoxicity by measuring combination index at 1000 nM preincubated for 48 hrs followed by cisplatin treatment measured after 72 hrs by MTT assay.
The target is the same in assay [18]. The experiment in a line: Inhibition of HDAC1/HDAC6 in human Cal27CisR cells assessed as potentiation of 20 uM cisplatin-induced cytotoxicity by measuring combination index at 1500 nM preincubated for 48 hrs followed by cisplatin treatment measured after 72 hrs by MTT assay.
The target is the same in assay [19]. The experiment in a line: Inhibition of HDAC1/HDAC6 in human Cal27CisR cells assessed as potentiation of 3.16 uM cisplatin-induced cytotoxicity by measuring combination index at 2000 nM preincubated for 48 hrs followed by cisplatin treatment measured after 72 hrs by MTT assay.
Assay [20] has as its system CAL-27. The experiment in a line: Potentiation of 0.316 uM cisplatin-induced cytotoxicity against human CAL27 cells assessed as decrease in cell viability by measuring combination index at 700 nM preincubated for 48 hrs followed by cisplatin treatment measured after 72 hrs by MTT assay.

Active and inactive are the calls of the source. The rule behind the calls is not given here. Some results are limits rather than exact numbers.

T1 sequence (Q13547 whole entry, looked up): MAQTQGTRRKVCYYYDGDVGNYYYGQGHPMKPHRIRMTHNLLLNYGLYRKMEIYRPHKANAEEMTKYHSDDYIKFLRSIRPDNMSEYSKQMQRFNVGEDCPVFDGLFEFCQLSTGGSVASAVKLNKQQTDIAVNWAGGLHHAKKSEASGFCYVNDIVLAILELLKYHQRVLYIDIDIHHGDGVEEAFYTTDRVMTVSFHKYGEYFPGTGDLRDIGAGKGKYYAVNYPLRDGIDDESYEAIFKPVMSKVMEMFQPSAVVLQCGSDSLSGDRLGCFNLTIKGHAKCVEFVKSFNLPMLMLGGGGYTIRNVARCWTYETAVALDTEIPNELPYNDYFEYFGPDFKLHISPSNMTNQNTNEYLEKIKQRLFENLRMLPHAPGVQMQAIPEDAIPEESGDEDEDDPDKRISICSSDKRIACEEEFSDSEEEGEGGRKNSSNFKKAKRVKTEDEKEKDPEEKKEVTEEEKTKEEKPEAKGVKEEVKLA
T1 sequence (Q9UBN7 whole entry, looked up): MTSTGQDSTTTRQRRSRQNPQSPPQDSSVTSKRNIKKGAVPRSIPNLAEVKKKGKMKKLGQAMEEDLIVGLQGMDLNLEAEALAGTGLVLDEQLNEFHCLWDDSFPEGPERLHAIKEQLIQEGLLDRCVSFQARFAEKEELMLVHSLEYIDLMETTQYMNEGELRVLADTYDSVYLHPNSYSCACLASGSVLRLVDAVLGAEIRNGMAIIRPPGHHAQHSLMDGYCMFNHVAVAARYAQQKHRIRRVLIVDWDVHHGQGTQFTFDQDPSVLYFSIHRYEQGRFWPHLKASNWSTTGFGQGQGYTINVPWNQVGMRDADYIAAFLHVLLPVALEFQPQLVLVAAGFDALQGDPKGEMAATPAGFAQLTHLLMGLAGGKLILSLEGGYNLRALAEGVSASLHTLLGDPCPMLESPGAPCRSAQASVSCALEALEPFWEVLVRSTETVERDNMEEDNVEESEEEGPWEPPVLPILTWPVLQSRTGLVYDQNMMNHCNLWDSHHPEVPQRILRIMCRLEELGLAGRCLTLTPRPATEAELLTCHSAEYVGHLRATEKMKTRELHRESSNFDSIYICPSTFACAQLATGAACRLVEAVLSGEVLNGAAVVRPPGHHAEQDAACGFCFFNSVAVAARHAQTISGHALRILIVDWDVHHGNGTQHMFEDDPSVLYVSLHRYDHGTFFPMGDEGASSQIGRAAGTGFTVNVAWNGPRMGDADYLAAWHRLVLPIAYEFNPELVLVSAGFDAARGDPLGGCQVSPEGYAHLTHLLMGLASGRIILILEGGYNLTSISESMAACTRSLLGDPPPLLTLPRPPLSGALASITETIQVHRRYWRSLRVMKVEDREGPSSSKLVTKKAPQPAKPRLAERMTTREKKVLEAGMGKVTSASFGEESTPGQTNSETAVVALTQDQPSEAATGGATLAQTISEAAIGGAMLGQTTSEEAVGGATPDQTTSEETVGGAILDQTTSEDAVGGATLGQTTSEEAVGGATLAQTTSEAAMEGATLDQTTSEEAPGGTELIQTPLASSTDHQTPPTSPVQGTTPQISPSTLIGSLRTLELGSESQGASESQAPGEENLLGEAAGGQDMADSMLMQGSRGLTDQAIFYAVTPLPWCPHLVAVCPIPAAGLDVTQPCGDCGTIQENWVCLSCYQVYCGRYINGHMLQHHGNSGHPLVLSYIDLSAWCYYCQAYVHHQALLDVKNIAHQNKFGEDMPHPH

`COc1cc(NC(=O)NOCCCCCC(=O)NO)c2nc(OC)cc(C)c2c1`: the Activity in the assay on CAL-27 [1] was 33.3%.

As for `COc1cc(NC(=O)NOCCCCCC(=O)NO)c2nccc(C)c2c1`, in the assay on CAL-27 [2], the outcome was Active. In addition, the CI in the assay on CAL-27 [3] is given as below 0.2.

Turning to `COc1cc(NC(=O)NOCCCCCC(=O)NO)c2ncccc2c1`, the “fold change (FC)” value with CAL-27 [4] stood at 7.1. Moreover, the CI in the assay on CAL-27 [5] is 0.77; in the assay with CAL-27 [6], 0.82; in the assay on CAL-27 [7] it was 0.54; in the assay on CAL-27 [8], 0.5; with CAL-27 [9], 0.75; in the assay on CAL-27 [10] it was 0.41. Moreover, the CI was determined as 0.6 in the assay on CAL-27 [11]; 0.37 in the assay with CAL-27 [12]; 0.4 in the assay on CAL-27 [13]; 0.55 in the assay with CAL-27 [14]; 0.51 in assay [16]; 0.48 in assay [17]. In addition, the CI was 0.62 in assay [18], 0.6 in assay [19] and below 0.2 in the assay with CAL-27 [20]. In addition, in the assay with CAL-27 [15], the result was inactive.

The record behind these values is ChEMBL document CHEMBL4014350, “Alkoxyurea-Based Histone Deacetylase Inhibitors Increase Cisplatin Potency in Chemoresistant Cancer Cell Lines” (J Med Chem, 2017).
